Assay outcomes: PubChem BioAssay, The Scripps Research Institute Molecular Screening Center
PAFAH1B3 FP inh = PAFAH1B3 (human) inhibition | Q15102 | recombinant PAFAH1B3, FP-rhodamine probe, fluorescence polarization | inhibition, % at 3.39 µM | 0.28% of 340,000 active | AID 492972;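 active = inhibition above the screen-wide average of all tested compounds plus 3 SD, cut at about 25% in these data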;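 note: 0% = enzyme with DMSO only and 100% = wells lacking PAFAH1B3 protein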
Target sequence (Q15102 whole entry, looked up): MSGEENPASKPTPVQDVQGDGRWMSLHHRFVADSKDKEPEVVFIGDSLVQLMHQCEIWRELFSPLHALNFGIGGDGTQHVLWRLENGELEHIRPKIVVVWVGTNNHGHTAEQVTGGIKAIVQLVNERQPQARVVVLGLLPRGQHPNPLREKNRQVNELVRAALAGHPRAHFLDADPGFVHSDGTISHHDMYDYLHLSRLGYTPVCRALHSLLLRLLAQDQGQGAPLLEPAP
ARFGAP1 inh = inhibitors of rat ARFGAP1; Q62848; Arfgap1-stimulated ARF1 GTP hydrolysis, GDP FP detection; inhibition, % at 16.5 µM; 0.26% of 360,000 active; AID 651572;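 active = inhibition above a per-plate limit, mean inhibition of low control wells plus 3 SD, cut at about 25% in these data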;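 note: 0% = DMSO wells with enzyme and 100% = wells lacking Arfgap1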
Target sequence (Q62848 1-136 limits assumed): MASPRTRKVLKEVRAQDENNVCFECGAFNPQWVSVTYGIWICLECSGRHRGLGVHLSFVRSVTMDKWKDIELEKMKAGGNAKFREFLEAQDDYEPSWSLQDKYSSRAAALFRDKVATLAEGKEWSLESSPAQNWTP
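System: truncated rat Arfgap1 GAP domain / Medium: HEPES-based buffer, pH 7.5 / Also added: N-terminally truncated human ARF1-GTP substrate / Incubation: enzyme reaction 120 min at 25 °C after 20 min preincubation / Measured by: FP of antibody-bound GDP Alexa 633 tracer, ex 620/em 688 nm / Replicates: singlicate, each compound tested once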
PAFAH1B2 inh = inhibitors of human PAFAH1B2; recombinant PAFAH1B2, FP-rhodamine activity probe, fluorescence polarization; inhibition, % at 3.39 µM; P68402; 1.2% of 340,000 active;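 active = inhibition above the mean of all tested compounds plus 3 SD, cut at about 24% in these data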;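 note: 0% = enzyme with DMSO and 100% = wells lacking PAFAH1B2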
Target sequence (P68402 whole entry, looked up): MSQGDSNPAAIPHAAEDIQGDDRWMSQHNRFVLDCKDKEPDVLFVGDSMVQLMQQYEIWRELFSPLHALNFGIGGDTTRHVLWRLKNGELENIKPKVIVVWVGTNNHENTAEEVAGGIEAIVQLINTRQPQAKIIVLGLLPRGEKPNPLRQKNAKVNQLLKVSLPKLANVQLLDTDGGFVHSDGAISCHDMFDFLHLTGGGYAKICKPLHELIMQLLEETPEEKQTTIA
PAFAH2 inh = PAFAH2 (human) inhibition; recombinant PAFAH2, FP-rhodamine activity probe, fluorescence polarization; 0.99% of 340,000 active; AID 492956; Q99487; inhibition, % at 3.39 µM;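 active = inhibition above the mean over all tested compounds plus 3 SD, cut at about 30% in these data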;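 note: inhibitors block probe labeling of enzyme so polarization drops; 0% = enzyme with DMSO and 100% = wells lacking PAFAH2 protein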
ASAP1 inh = ASAP1 ArfGAP inhibition; inhibition, % at 16.5 µM; 0.19% of 360,000 active; AID 624377; ASAP1-stimulated ARF1 GTP hydrolysis, GDP FP detection; in the data active = inhibition above about 25%;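 note: 0% = vehicle with enzyme and substrate and 100% = no enzyme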
pPAFAH inh = pPAFAH (human) enzyme inhibition; Q13093; recombinant pPAFAH, FP-rhodamine probe fluorescence polarization; inhibition, % at 3.39 µM; 1.5% of 330,000 active; AID 463082;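 active = inhibition above the mean inhibition across the screen plus 3 SD, cut at about 25% in these data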;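 note: inhibitors block binding of the rhodamine activity-based probe so polarization drops; 0% = enzyme with DMSO and 100% = wells lacking pPAFAH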
An asterisk follows results filed as active. In the library only some 2.7% were active in any assay of this set; here they are far more common.

Results for O=C(N/N=C/c1ccncc1)c1cc2ccccc2cc1O ?
PAFAH1B3 FP inh: 4; ARFGAP1 inh: -8; PAFAH1B2 inh: 4; PAFAH2 inh: 5; ASAP1 inh: 13

What do the screens show for `CCOC(=O)C1CCCN(C(=O)c2cccc(S(=O)(=O)N(C)c3c(C)n(C)n(-c4ccccc4)c3=O)c2)C1` (stereo not given)?
PAFAH1B3 FP inh: -3; ARFGAP1 inh: -5; PAFAH1B2 inh: -4; PAFAH2 inh: 0; ASAP1 inh: -19; pPAFAH inh: -6

What do the screens show for `CNC(=O)CSc1nc2cc(S(=O)(=O)Nc3ccc(OC)cc3)ccc2o1`?
PAFAH1B3 FP inh: 1; ARFGAP1 inh: 8; PAFAH1B2 inh: 4; PAFAH2 inh: 1; ASAP1 inh: -8; pPAFAH inh: 27*

How did CCC(C)NS(=O)(=O)c1ccc(OCC(=O)N2CCCC2)cc1 (stereo not given) do in these assays?
PAFAH1B3 FP inh: 2; ARFGAP1 inh: 5; PAFAH1B2 inh: -3; PAFAH2 inh: 3; ASAP1 inh: -9; pPAFAH inh: 27*

What do the screens show for `COC(=O)C1=C(C)N(Cc2ccccc2C(F)(F)F)C(=NCc2cccc(C(F)(F)F)c2)NC1c1ccc(F)cc1` (stereo not given)?
ARFGAP1 inh: 8; ASAP1 inh: 9

What do the screens show for `CC(C)C1NC(=S)N(C2CCCCC2)C1=O` (stereo not given)?
PAFAH1B3 FP inh: 4; ARFGAP1 inh: -2; PAFAH1B2 inh: 4; PAFAH2 inh: 11; ASAP1 inh: -3; pPAFAH inh: 6

What do the screens show for `CCOC(=O)Cn1c(=O)oc2cc(S(=O)(=O)Nc3ccc(F)cc3)ccc21`?
PAFAH1B3 FP inh: -2; ARFGAP1 inh: -6; PAFAH1B2 inh: 4; PAFAH2 inh: -4; ASAP1 inh: -1; pPAFAH inh: 28*

Results for O=C(NNC(=O)c1cc2ccccc2cc1O)Nc1ccc(Br)cc1 ?
PAFAH1B3 FP inh: 11; ARFGAP1 inh: -4; PAFAH1B2 inh: 3; PAFAH2 inh: -10; ASAP1 inh: -6; pPAFAH inh: 26*

How did COc1ccc(CN2CCC[C@]3(N[C@H](c4ccc(C(F)(F)F)cc4)[C@@H]4C(=O)N(C)C(=O)[C@@H]43)C2=O)cc1 do in these assays?
ARFGAP1 inh: 15; ASAP1 inh: 4

What do the screens show for `CC1=Nc2ccccc2/C1=C/c1c(N)n2c(S(=O)(=O)CC(C)C)nsc2nc1=O`?
PAFAH1B3 FP inh: -5; ARFGAP1 inh: -15; PAFAH1B2 inh: 14; PAFAH2 inh: 10; ASAP1 inh: 14

How did O=c1cc(-c2ccc(O)cc2)oc2c(C3O[C@H](CO)[C@@H](O)[C@H](O)[C@H]3O)c(O)cc(O)c12 (stereo not given in full) do in these assays?
PAFAH1B3 FP inh: 8; ARFGAP1 inh: -1; PAFAH1B2 inh: 5; PAFAH2 inh: 1; ASAP1 inh: -4; pPAFAH inh: 6

What do the screens show for `C=CC[C@H](CC(=O)N(CCO)Cc1ccccc1)C(=O)NC[C@@H](OC(=O)[C@@H](CC=C)Cc1ccc(F)cc1)c1ccccc1`?
PAFAH1B3 FP inh: 6; ARFGAP1 inh: 1; PAFAH1B2 inh: 4; PAFAH2 inh: 0; ASAP1 inh: -11; pPAFAH inh: 5

What do the screens show for `N#Cc1c(-c2ccccc2)nc(SCC(=O)Nc2ccccc2)[nH]c1=O`?
PAFAH1B3 FP inh: 14; ARFGAP1 inh: 5; PAFAH1B2 inh: 7; PAFAH2 inh: -2; ASAP1 inh: 2; pPAFAH inh: -2

What do the screens show for `CCCn1nc(C(=O)OCC(=O)Nc2ccc(C)cc2)c2ccccc2c1=O`?
PAFAH1B3 FP inh: 11; ARFGAP1 inh: 11; PAFAH1B2 inh: 2; PAFAH2 inh: -3; ASAP1 inh: -2; pPAFAH inh: 0

How did COC(=O)C(Cc1ccc(O)cc1)NC(=O)C(C)NC(=O)c1ccc(C(C)(C)C)cc1 (stereo not given) do in these assays?
PAFAH1B3 FP inh: 7; ARFGAP1 inh: -2; PAFAH1B2 inh: 27*; PAFAH2 inh: 6; ASAP1 inh: 21; pPAFAH inh: 4

What do the screens show for `Cc1ccc2[nH]c(=O)cc(C(=O)OC(C)C)c2c1`?
PAFAH1B3 FP inh: 3; ARFGAP1 inh: 3; PAFAH1B2 inh: 0; PAFAH2 inh: 5; ASAP1 inh: -14; pPAFAH inh: 0

What do the screens show for `C=CCN1CC(COc2ccc(OC)cc2)OCCS1(=O)=O` (stereo not given)?
ARFGAP1 inh: -2; ASAP1 inh: 5

Results for COc1ccccc1Cn1c(-c2ccccc2OC)nc2ccccc21 ?
PAFAH1B3 FP inh: 1; ARFGAP1 inh: -12; PAFAH1B2 inh: -1; PAFAH2 inh: -3; ASAP1 inh: -3; pPAFAH inh: 27*

What do the screens show for `C[C@H](CO)N1C[C@H](C)[C@@H](CN(C)Cc2ccccc2)OCc2cnnn2CCCC1=O`?
ARFGAP1 inh: 4; ASAP1 inh: -3

How did C=CCNC(=O)c1onc(CSc2ccc(Cl)cc2)c1C(=O)NCC=C do in these assays?
PAFAH1B3 FP inh: -5; ARFGAP1 inh: 6; PAFAH1B2 inh: 25*; PAFAH2 inh: -8; ASAP1 inh: -1; pPAFAH inh: 0

How did CCC(C)NC(=O)c1ccc(CS(=O)(=O)Cc2ccc(Cl)cc2)o1 (stereo not given) do in these assays?
PAFAH1B3 FP inh: 12; ARFGAP1 inh: -8; PAFAH1B2 inh: 7; PAFAH2 inh: 5; ASAP1 inh: 2; pPAFAH inh: 26*

What do the screens show for `COc1cc(Cl)cc(C(c2c(C(=O)O)[nH]c3ccccc23)c2c(C(=O)O)[nH]c3ccccc23)c1O`?
PAFAH1B3 FP inh: 15; ARFGAP1 inh: -4; PAFAH1B2 inh: 83*; PAFAH2 inh: 8; ASAP1 inh: -1; pPAFAH inh: 12

What do the screens show for `COc1cc(NS(=O)(=O)c2cc3c(cc2C)NC(=O)CO3)cc(OC)c1`?
PAFAH1B3 FP inh: 1; ARFGAP1 inh: -2; PAFAH1B2 inh: 3; PAFAH2 inh: -2; ASAP1 inh: 4; pPAFAH inh: 5

What do the screens show for `Cc1cccc(-n2c(CCc3ccccc3)nnc2SCC(=O)c2ccccc2)c1`?
PAFAH1B3 FP inh: -2; ARFGAP1 inh: -11; PAFAH1B2 inh: 3; PAFAH2 inh: 6; ASAP1 inh: 2; pPAFAH inh: 7

What do the screens show for `O=C(CCNC(=O)c1ccc(Br)cc1)Nc1ccc(S(=O)(=O)Nc2ncccn2)cc1`?
PAFAH1B3 FP inh: 5; ARFGAP1 inh: 1; PAFAH1B2 inh: 2; PAFAH2 inh: 7; ASAP1 inh: 3; pPAFAH inh: 28*

What do the screens show for `Cc1ccc(OCC(=O)c2ccc(Cl)s2)c([N+](=O)[O-])n1`?
PAFAH1B3 FP inh: 8; ARFGAP1 inh: 6; PAFAH1B2 inh: 5; PAFAH2 inh: 3; ASAP1 inh: 2; pPAFAH inh: 25*

How did O=C1C(NS(=O)(=O)c2ccc(Br)cc2)=C(N2CCCCC2)C(=O)c2ccccc21 do in these assays?
PAFAH1B3 FP inh: 12; ARFGAP1 inh: 0; PAFAH1B2 inh: 8; PAFAH2 inh: 6; ASAP1 inh: 5; pPAFAH inh: 11

What do the screens show for `Cc1ccc(S(=O)(=O)Oc2ccc(C3C4=C(CCCC4=O)N(CCC(=O)O)C4=C3C(=O)CCC4)cc2Cl)cc1`?
PAFAH1B3 FP inh: 3; ARFGAP1 inh: 6; PAFAH1B2 inh: 39*; PAFAH2 inh: 6; ASAP1 inh: -7; pPAFAH inh: 2

Results for COc1ccc(Nc2nc3ccccc3nc2NS(=O)(=O)c2cccs2)cc1 ?
PAFAH1B3 FP inh: 6; ARFGAP1 inh: 5; PAFAH1B2 inh: 3; PAFAH2 inh: 7; ASAP1 inh: 12; pPAFAH inh: 27*
